Compound activity as filed in PubChem BioAssay.
Most compounds without a hit are left out; they make up all but 1.8% or so of the library.
HTRA1 inhibitor: HTRA1 serine protease inhibitors, primary screen, biochemical, fluorescence polarization, HTS; recombinant HTRA1, FP-rhodamine activity-based probe; inhibition, % at 5.96 µM; 340,000 compounds, 0.5% hits; Q92743; in the data active means inhibition above about 36%
Target sequence (Q92743 whole entry, looked up): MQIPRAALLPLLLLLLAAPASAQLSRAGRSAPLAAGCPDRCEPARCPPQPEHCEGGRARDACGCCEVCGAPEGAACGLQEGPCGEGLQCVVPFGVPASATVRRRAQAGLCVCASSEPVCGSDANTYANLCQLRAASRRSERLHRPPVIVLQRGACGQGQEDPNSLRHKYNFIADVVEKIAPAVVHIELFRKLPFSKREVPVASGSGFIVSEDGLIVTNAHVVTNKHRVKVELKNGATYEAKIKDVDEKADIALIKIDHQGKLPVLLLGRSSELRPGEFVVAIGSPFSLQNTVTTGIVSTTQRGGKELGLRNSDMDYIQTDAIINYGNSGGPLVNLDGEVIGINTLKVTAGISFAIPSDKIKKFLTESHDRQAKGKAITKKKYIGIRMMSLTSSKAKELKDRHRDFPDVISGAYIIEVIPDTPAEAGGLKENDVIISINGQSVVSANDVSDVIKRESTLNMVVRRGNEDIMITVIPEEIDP
TCR-CD3 inh: inhibitors of human TCR-CD3 interaction, primary screen, biochemical, fluorescence, TAMRA-labeled TCR probe; T-cell receptor (TCR); AID 651800, 2012; 360,000 compounds, 0.37% hits; inhibition, % at 9.4 µM;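 further: recombinant mutant TCR 2C K166C tagged with TAMRA read by polarization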
mABHD4 FP: ABHD4 inhibitors, primary screen, biochemical, fluorescence polarization, mouse | purified mABHD4, FP-Rh probe fluorescence polarization | inhibition, % at 8.92 µM | 370,000 compounds, 0.54% hits;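 active means inhibition exceeding the mean over every tested compound plus 3 SD, cut at about 30% in these data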
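Assay system: mouse ABHD4 enzyme, wild type / Also added: fluorescent activity-based probe FP-Rh / Doses: single nominal dose of 8.92 µM, 0.89% DMSO final / Timing: 45 min compound pre-incubation plus 60 min probe step, 25 °C / Signal: FP readout, ex 525 nm / em 598 nm / Control set: S159A mutant/DMSO as 100%, compound-well median as 0%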
Fam108B counter: mouse Fam108B serine hydrolase inhibitors, primary screen, counter-screen for RBBP9 inhibitor project, biochemical, fluorescence polarization; recombinant Fam108B, FP-Rh probe fluorescence polarization; inhibition, % at 9.51 µM; 300,000 compounds, 0.33% hits;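 active means inhibition above the screen mean inhibition plus 3 SD, computed separately per campaign, cut at about 18% in these data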;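 further: inhibitors lower polarization as less probe binds the enzyme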
PME-1 primary: PME-1 inhibitors via competitive probe labeling, primary screen, biochemical, fluorescence polarization, FP-Rh probe, HTS | AID 2130, 2009 | inhibition, % at 5.9 µM | Protein phosphatase methylesterase 1 (Homo sapiens), Q9Y570 | recombinant PME-1 | 320,000 compounds, 0.53% hits;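 active means inhibition above the campaign mean of all compounds plus 3 SD, cut at about 26% in these data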;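 further: competitive labeling of PME-1 active site by serine hydrolase directed probe; inhibitors block probe labeling so polarization falls and inhibition rises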
SIAE inh: human SIAE inhibitors, primary screen, biochemical, fluorescence polarization, FP-Rh probe, 1536-well HTS; Sialate O-acetylesterase (Homo sapiens), Q9HAT2; SIAE FP-Rh probe binding; inhibition, % at 9.66 µM; 370,000 compounds, 0.69% hits;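 active means inhibition above a cutoff: mean of compounds within the control limits plus 3 SD of those, cut at about 17% in these data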
BSA probe FL: compounds interfering with TAMRA-BSA probe, counter-screen for TCR-CD3 interaction inhibitor project, biochemical, fluorescence, TAMRA-labeled BSA | TAMRA-labeled BSA probe fluorescence counterscreen | shares compounds with TCR-CD3 inh | 1,200 compounds, 10% hits | AID 652035, 2013 | inhibition, % at 9.4 µM; in the data active means inhibition above about 23%
TCR-CD3 inh conf: TCR-CD3 interaction inhibitors, retest, confirmation, biochemical, fluorescence, TAMRA-labeled TCR probe | shares compounds with TCR-CD3 inh | inhibition, % at 9.4 µM | TAMRA-labeled TCR probe fluorescence binding assay | 1,200 compounds, 48% hits
ABHD4 confirm: ABHD4 inhibitors, retest, confirmation, biochemical, fluorescence polarization, mouse; shares compounds with mABHD4 FP; purified mABHD4, FP-Rh probe fluorescence polarization; inhibition, % at 8.92 µM; 1,800 compounds, 55% hits; AID 720658, 2013;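 active means mean inhibition across replicates above the hit cutoff set in the primary screen, cut at about 30% in these data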
SIAE inh conf: human SIAE inhibitors, retest, confirmation, biochemical, fluorescence polarization, FP-Rh probe, triplicate; shares compounds with SIAE inh; SIAE FP-Rh activity-based probe; inhibition, % at 9.66 µM; 2,300 compounds, 13% hits; AID 1117263, 2014;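 active means mean inhibition of the replicates above the hit cutoff set in the primary screen, cut at about 17% in these data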;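 further: inhibitors lower polarization as more probe stays unbound to SIAE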
Numbers stand for hits; . = inactive; / = no result shown. Unless noted, no stated cut-off is given here; in the data, active means inhibition above about 19%; inactive means the rest.

SMILES	HTRA1 inhibitor	TCR-CD3 inh	mABHD4 FP	Fam108B counter	PME-1 primary	SIAE inh	BSA probe FL	TCR-CD3 inh conf	ABHD4 confirm	others
CCN(CC)c1cccc(OCC(=O)N(C)CCC#N)c1	.	21	63	.	.	.	.	.	.
CCN(CC)S(=O)(=O)c1cc(NC(=O)Cc2ccsc2)ccc1C	.	.	.	.	.	.	/	/	/
O=C(COC(=O)c1c2c(nc3ccccc13)/C(=C/c1ccco1)CC2)NC1CCCC1	60	23	51	/	/	27	.	.	.
O=C1CC(c2ccco2)=Nc2ccccc2N1	.	.	.	.	.	.	/	/	/
Oc1cc2c(cc1O)[C@H]1c3ccc(O)c(O)c3OC[C@@]1(O)C2	.	128	33	/	.	.	65	116	.
COc1cc(OC)c(C2N(C)c3ccccc3N2C)cc1OC	/	/	/	.	.	/	/	/	/
N#C/C(=C\c1ccc(OCc2ccc(C(=O)O)cc2)cc1)C(=O)NCc1ccccc1	.	.	.	.	.	.	/	/	/
COc1cc(/C=N/NC(=O)Cc2ccccc2)cc([N+](=O)[O-])c1O	.	.	.	.	.	.	/	/	/
O=C(C(=O)N1CCN(S(=O)(=O)c2cccc3ccccc23)CC1)c1cccc(C(F)(F)F)c1	/	.	.	/	/	.	/	/	/
C[C@@H]1CN([C@@H](C)CO)C(=O)c2cc(Br)cnc2O[C@H]1CN(C)C(=O)Nc1ccc2c(c1)OCO2	.	.	.	/	/	.	/	/	/
O=C(CSc1nnc(-c2ccco2)c(-c2ccco2)n1)c1ccccc1	.	35	46	.	.	.	.	19	.
COC(=O)c1cc(S(=O)(=O)N2CCN(c3ccc(OC)cc3)CC2)cn1C	.	.	.	.	.	.	/	/	/
COc1ccc([C@H]2OC(=O)C[C@H]2C(=O)N2CCN(c3ccccc3C(F)(F)F)CC2)cc1OC	/	/	.	/	/	.	/	/	/
CCN1C(=O)/C(=C2\SC(=S)N(NC(=O)c3ccccc3O)C2=O)c2ccccc21	.	31	31	.	.	19	.	.	73	SIAE inh conf=26
CCC(C)NC(=O)c1cn(-c2cccc(OC)c2)c(=O)c2ccccc12 (configuration not stated)	.	.	.	.	.	.	/	/	/
CCOc1ccc(S(=O)(=O)NCCCn2ccnc2)cc1	.	.	.	.	.	.	/	/	/
COc1ccccc1NC(=O)OC1CCC12CCCCC2 (configuration not stated)	/	/	.	/	/	.	/	/	/
O=C1NC(=S)S/C1=C\C=C\c1ccc([N+](=O)[O-])o1	.	32	42	/	/	.	.	29	.
CCC(NC(=O)Nc1ccc(O)cc1)(C(F)(F)F)C(F)(F)F	.	28	62	.	.	.	.	.	.
[O-][n+]1c2ccccc2[n+]([O-])c2cc(O)ccc21	.	21	31	.	.	.	.	22	35
Cc1c(C(=O)NNC(=O)c2ccccc2O)oc2ccccc12	.	23	.	/	/	21	.	25	/	SIAE inh conf=.
Cc1cc(C(=O)O[C@H]2CCC[C@@]3(C(=O)N(Cc4ccccc4)c4ccccc43)[C@H]2NC(=O)CCc2ccccc2)no1	/	/	.	/	/	.	/	/	/
